This is an account of results in ChEMBL document CHEMBL1777788, “Synthesis and in vitro antimicrobial activities of new (cyano-NNO-azoxy)pyrazole derivatives” (2011).

In brackets after ≈: the same amount, converted by molar mass.

Holding throughout (type): functional
For assay [1], the system named is Candida parapsilosis. Kind of assay: Antimicrobial activity against Candida parapsilosis isolate 19 after 48 hrs by microdilution broth method. To be noted: Lodderomyces parapsilosis, isolate 19, 48 h. A digest of the protocol: (§1)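 Yeasts were grown overnight on Sabouraud dextrose agar at 35°C, suspended in water, and adjusted at 530 nm to McFarland 0.5 (approximately 1-5 x 10^6 CFU/ml). They were then diluted 1:100 and 1:20 in RPMI 1640 with 0.165 M MOPS and 2% glucose. Compound in DMSO was tested at ten concentrations, 0.25–256 mg/L, with incubation at 35°C. At 48 h, MIC was read spectrophotometrically as 50% turbidity reduction versus growth control.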

For assay [2], the system named is Nakaseomyces glabratus. The experiment in a line: Antimicrobial activity against Candida glabrata isolate 32 after 48 hrs by microdilution broth method. To be noted: isolate 32, 48 h. The procedure, abridged: as §1
On the technique in general: In broth dilution the organism is exposed to a series of concentrations in liquid medium.

For assay [3], the system named is Nakaseomyces glabratus. The experiment in a line: Antimicrobial activity against Candida glabrata isolate 46 after 48 hrs by microdilution broth method. A digest of the protocol: as §1
Assay [4] has as its system Cryptococcus deneoformans. The experiment in a line: Antimicrobial activity against Cryptococcus neoformans var. neoformans isolate 27 after 48 hrs by microdilution broth method. To be noted: isolate 27, 48 h. A digest of the protocol:
as §1

Assay [5] concerns Nakaseomyces glabratus. The experiment in a line: Antimicrobial activity against Candida glabrata isolate 49 after 48 hrs by microdilution broth method. A digest of the protocol: as §1
Assay [6] relates to Cryptococcus deneoformans. Kind of assay: Antimicrobial activity against Cryptococcus neoformans var. neoformans isolate 30 after 48 hrs by microdilution broth method. To be noted: isolate 30, 48 h. The procedure, abridged:
as §1

Assay [7] concerns Candida tropicalis. Kind of assay: Antimicrobial activity against Candida tropicalis isolate 33 after 48 hrs by microdilution broth method. To be noted: isolate 33, 48 h. The procedure, abridged: as §1
Assay [8] relates to Candida albicans. Kind of assay: Antimicrobial activity against Candida albicans isolate 48 after 48 hrs by microdilution broth method. To be noted: isolate 48, 48 h. A digest of the protocol:
as §1

Assay [9] relates to Pichia kudriavzevii. The experiment in a line: Antimicrobial activity against Candida krusei isolate 48 after 48 hrs by microdilution broth method.
Assay [10] concerns Candida parapsilosis. Kind of assay: Antimicrobial activity against Candida parapsilosis ATCC 22019 after 48 hrs by microdilution broth method. To be noted: Lodderomyces parapsilosis, ATCC 22019, 48 h. A digest of the protocol:
as §1

For assay [11], the system named is Pichia kudriavzevii. The experiment in a line: Antimicrobial activity against Candida krusei isolate 43 after 48 hrs by microdilution broth method.
In assay [12] the test system is Nakaseomyces glabratus. The experiment in a line: Antimicrobial activity against Candida glabrata isolate 30 after 48 hrs by microdilution broth method. The procedure, abridged:
as §1

Assay [13] relates to Pichia kudriavzevii. The experiment in a line: Antimicrobial activity against Candida krusei isolate 31 after 48 hrs by microdilution broth method. To be noted: isolate 31, 48 h. The procedure, abridged:
as §1

For assay [14], the system named is Candida parapsilosis. Kind of assay: Antimicrobial activity against Candida parapsilosis isolate 39 after 48 hrs by microdilution broth method. To be noted: Lodderomyces parapsilosis, isolate 39, 48 h. The procedure, abridged: (§2)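 Yeasts grown overnight on Sabouraud dextrose agar at 35°C, suspended in sterile water, and adjusted to McFarland 0.5 at 530 nm (about 1-5 x 10^6 CFU/ml), then diluted 1:100 and 1:20 in RPMI 1640 with 0.165 M MOPS and 2% glucose. Compound in DMSO tested at ten concentrations, 0.25-256 mg/L, at 35°C. MIC read spectrophotometrically at 48 h as 50% turbidity reduction versus growth control.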

Assay [15] relates to Cryptococcus deneoformans. Kind of assay: Antimicrobial activity against Cryptococcus neoformans var. neoformans isolate 14 after 48 hrs by microdilution broth method. To be noted: isolate 14, 48 h. The procedure, abridged: as §1
Assay [16] relates to Candida tropicalis. Kind of assay: Antimicrobial activity against Candida tropicalis isolate 11 after 48 hrs by microdilution broth method. To be noted: isolate 11, 48 h. A digest of the protocol:
as §1

Assay [17] deals with Candida tropicalis. Kind of assay: Antimicrobial activity against Candida tropicalis isolate 15 after 48 hrs by microdilution broth method. To be noted: isolate 15, 48 h. A digest of the protocol: as §1
In assay [18] the test system is Candida tropicalis. Kind of assay: Antimicrobial activity against Candida tropicalis isolate 22 after 48 hrs by microdilution broth method. To be noted: isolate 22, 48 h. The procedure, abridged:
as §1

Assay [19] concerns Candida albicans. The experiment in a line: Antimicrobial activity against Candida albicans ATCC 90028 after 48 hrs by microdilution broth method. To be noted: ATCC 90028, 48 h. A digest of the protocol:
as §2

For assay [20], the system named is Candida albicans. The experiment in a line: Antimicrobial activity against Candida albicans isolate 31 after 48 hrs by microdilution broth method. To be noted: isolate 31, 48 h. A digest of the protocol:
as §1

The test system of assay [21] is Candida albicans. The experiment in a line: Antimicrobial activity against Candida albicans isolate 47 after 48 hrs by microdilution broth method. To be noted: isolate 47, 48 h. The procedure, abridged:
as §1

Assay [22] concerns Candida parapsilosis. The experiment in a line: Antimicrobial activity against Candida parapsilosis isolate 26 after 48 hrs by microdilution broth method. To be noted: Lodderomyces parapsilosis, isolate 26, 48 h. The procedure, abridged: as §1
The subject of assay [23] is Cryptococcus deneoformans. The experiment in a line: Antimicrobial activity against Cryptococcus neoformans var. neoformans isolate 25 after 48 hrs by microdilution broth method. To be noted: isolate 25, 48 h. A digest of the protocol: as §1
For assay [24], the system named is Pichia kudriavzevii. The experiment in a line: Antimicrobial activity against Candida krusei ATCC 6258 after 48 hrs by microdilution broth method. To be noted: ATCC 6258, 48 h.

As for `Cc1nn(C)c(-c2cccs2)c1/[N+]([O-])=N/C#N`, the MIC with Candida parapsilosis [1] was 32 mg/L (≈ 129 µM); against Nakaseomyces glabratus [2] it was 2 mg/L (≈ 8.09 µM); against Nakaseomyces glabratus [3] it was 2 mg/L (≈ 8.09 µM); in assay [4], 0.25 mg/L (≈ 1.01 µM); with Nakaseomyces glabratus [5], 2 mg/L (≈ 8.09 µM); in assay [6] it was 0.5 mg/L (≈ 2.02 µM). Also, the MIC in the assay on Candida tropicalis [7] turned out to be 32 mg/L (≈ 129 µM); against Candida albicans [8], 4 mg/L (≈ 16.2 µM); against Pichia kudriavzevii [9], 2 mg/L (≈ 8.09 µM); against Candida parapsilosis [10], 32 mg/L (≈ 129 µM); against Pichia kudriavzevii [11] it was 1 mg/L (≈ 4.04 µM); against Nakaseomyces glabratus [12], 2 mg/L (≈ 8.09 µM). Besides, the minimum inhibitory concentration (MIC) against Pichia kudriavzevii [13] was found to be 1 mg/L (≈ 4.04 µM); in the assay on Candida parapsilosis [14], 16 mg/L (≈ 64.7 µM); in assay [15], 0.25 mg/L (≈ 1.01 µM); in the assay on Candida tropicalis [16], 32 mg/L (≈ 129 µM); in the assay on Candida tropicalis [17], 64 mg/L (≈ 259 µM); against Candida tropicalis [18], 32 mg/L (≈ 129 µM). Further, the minimal inhibitory concentration (MIC) was 4 mg/L (≈ 16.2 µM) against Candida albicans [19]; 4 mg/L (≈ 16.2 µM) in the assay with Candida albicans [20]; 4 mg/L (≈ 16.2 µM) in the assay with Candida albicans [21]; 16 mg/L (≈ 64.7 µM) with Candida parapsilosis [22]; 0.5 mg/L (≈ 2.02 µM) in [23]; 1 mg/L (≈ 4.04 µM) in the assay on Pichia kudriavzevii [24].

Regarding `Cc1c(/[N+]([O-])=N/C#N)c(-c2ccco2)nn1C`, the MIC amounted to 64 mg/L (≈ 277 µM) in the assay with Candida parapsilosis [1]; 2 mg/L (≈ 8.65 µM) with Nakaseomyces glabratus [2]; 1 mg/L (≈ 4.32 µM) against Nakaseomyces glabratus [3]; 0.25 mg/L (≈ 1.08 µM) in assay [4]; 1 mg/L (≈ 4.32 µM) with Nakaseomyces glabratus [5]; 0.25 mg/L (≈ 1.08 µM) in assay [6]. In addition, the minimal inhibitory concentration (MIC) against Candida tropicalis [7] is 128 mg/L (≈ 554 µM); against Candida albicans [8], 4 mg/L (≈ 17.3 µM); against Pichia kudriavzevii [9], 2 mg/L (≈ 8.65 µM); in the assay with Candida parapsilosis [10] it was 32 mg/L (≈ 138 µM); against Pichia kudriavzevii [11], 2 mg/L (≈ 8.65 µM); against Nakaseomyces glabratus [12], 1 mg/L (≈ 4.32 µM). In addition, the MIC amounted to 1 mg/L (≈ 4.32 µM) against Pichia kudriavzevii [13]; 16 mg/L (≈ 69.2 µM) with Candida parapsilosis [14]; 0.25 mg/L (≈ 1.08 µM) in assay [15]; 32 mg/L (≈ 138 µM) against Candida tropicalis [16]; 128 mg/L (≈ 554 µM) against Candida tropicalis [17]; 128 mg/L (≈ 554 µM) against Candida tropicalis [18]. The minimal inhibitory concentration (MIC) is 1 mg/L (≈ 4.32 µM) against Candida albicans [19]; 2 mg/L (≈ 8.65 µM) with Candida albicans [20]; 4 mg/L (≈ 17.3 µM) against Candida albicans [21]; 8 mg/L (≈ 34.6 µM) in the assay on Candida parapsilosis [22]; 0.25 mg/L (≈ 1.08 µM) in assay [23]; 1 mg/L (≈ 4.32 µM) in the assay with Pichia kudriavzevii [24].

In the case of `Cc1c(/[N+]([O-])=N/C(N)=O)c(-c2cccs2)nn1C`, the MIC was above 128 mg/L in the assay with Candida parapsilosis [1]; above 128 mg/L against Nakaseomyces glabratus [2]; above 128 mg/L in the assay with Nakaseomyces glabratus [3]; 64 mg/L (≈ 241 µM) in assay [4]; above 128 mg/L against Nakaseomyces glabratus [5]; 128 mg/L (≈ 482 µM) in assay [6]. In addition, the MIC against Candida tropicalis [7], against Candida albicans [8], in the assay with Pichia kudriavzevii [9], in the assay on Candida parapsilosis [10], with Pichia kudriavzevii [11] and against Nakaseomyces glabratus [12] was above 128 mg/L throughout. Moreover, the MIC is above 128 mg/L against Pichia kudriavzevii [13]; above 128 mg/L against Candida parapsilosis [14]; 64 mg/L (≈ 241 µM) in [15]; above 128 mg/L against Candida tropicalis [16]; above 128 mg/L against Candida tropicalis [17]; above 128 mg/L in the assay on Candida tropicalis [18]. Further, the minimal inhibitory concentration (MIC) with Candida albicans [19] was above 128 mg/L; in the assay on Candida albicans [20], above 128 mg/L; against Candida albicans [21] it was above 128 mg/L; against Candida parapsilosis [22], above 128 mg/L; in [23] it was 128 mg/L (≈ 482 µM); in the assay on Pichia kudriavzevii [24], above 128 mg/L.

What is called MIC is the lowest concentration that inhibits growth of the organism.
